According to ChEMBL document CHEMBL5058577, “EUbOPEN Chemogenomics Library 2 (Multiplex)” (2022):

Test system: HEK-293T
Assay: Multiplex assay against HEK293T
Assay type: toxicity, cell-based
Settings: human
Outline: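 Values for tubulin, mitochondrial-mass and membrane-permeability phenotypes are per cents of cells with healthy nuclei. These cells were identified by CellPathfinder machine-learning gating of live cells that had been stained at seeding with Hoechst33342, BioTracker Green Microtubule Cytoskeleton Dye, MitoTracker Red and Annexin V Alexa Fluor 680 and imaged on a CQ1 microscope at 37°C and 5% CO2 after compound addition. The gating first set Hoechst high-intensity objects apart from normal cells, then split normal cells into healthy, pyknosed or fragmented nuclei, and pyknosed cells into mitotic or apoptotic.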

[1] = 12 h, 1 µM, compound concentration 1 uM, replicate 1
[2] = 12 h, 1 µM, compound concentration 1 uM, replicate 2
[3] = 12 h, 10 µM, compound concentration 10 uM, replicate 1
[4] = 12 h, 10 µM, compound concentration 10 uM, replicate 2
[5] = 24 h, 1 µM, compound concentration 1 uM, replicate 1
[6] = 24 h, 1 µM, compound concentration 1 uM, replicate 2
[7] = 24 h, 10 µM, compound concentration 10 uM, replicate 1
[8] = 24 h, 10 µM, compound concentration 10 uM, replicate 2
[9] = 48 h, 1 µM, compound concentration 1 uM, replicate 1
[10] = 48 h, 1 µM, compound concentration 1 uM, replicate 2
[11] = 48 h, 10 µM, compound concentration 10 uM, replicate 1
[12] = 48 h, 10 µM, compound concentration 10 uM, replicate 2

Nc1nc(CC(=O)Nc2ccc(CCNC[C@H](O)c3ccccc3)cc2)cs1 [MIRABEGRON]
Population Apoptotic (%) [1]: 22% | Population Fragmented Nuclei (%) [1]: 5% | Population Healthy Nuclei (%) [1]: 84% | Population Hoechst High Intensity Objects (%) [1]: 5% | Population Membrane Permeable-Phenotype (%) [1]: 0% | Population Mitochondria Different-Phenotype (%) [1]: 45% | Population Mitotic Cells (%) [1]: 77% | Population Normal (%) [1]: 94% | Population Pyknosed Nuclei (%) [1]: 10% | Population Tubulin-Different-Phenotype (%) [1]: 19% | Total Cell Count [1]: 455 | Population Apoptotic (%) [2]: 55% | Population Fragmented Nuclei (%) [2]: 8% | Population Healthy Nuclei (%) [2]: 80% | Population Mitochondria Different-Phenotype (%) [2]: 56% | Population Mitotic Cells (%) [2]: 44% | Population Pyknosed Nuclei (%) [2]: 11% | Total Cell Count [2]: 332 | Population Apoptotic (%) [3]: 32% | Population Fragmented Nuclei (%) [3]: 5% | Population Healthy Nuclei (%) [3]: 77% | Population Hoechst High Intensity Objects (%) [3]: 7% | Population Membrane Permeable-Phenotype (%) [3]: 0% | Population Mitochondria Different-Phenotype (%) [3]: 51% | Population Mitotic Cells (%) [3]: 67% | Population Normal (%) [3]: 92% | Population Pyknosed Nuclei (%) [3]: 17% | Population Tubulin-Different-Phenotype (%) [3]: 41% | Total Cell Count [3]: 423 | Population Apoptotic (%) [4]: 44% | Population Fragmented Nuclei (%) [4]: 11% | Population Healthy Nuclei (%) [4]: 74% | Population Hoechst High Intensity Objects (%) [4]: 8% | Population Mitochondria Different-Phenotype (%) [4]: 64% | Population Mitotic Cells (%) [4]: 56% | Population Normal (%) [4]: 91% | Population Pyknosed Nuclei (%) [4]: 14% | Population Tubulin-Different-Phenotype (%) [4]: 29% | Total Cell Count [4]: 388 | Population Apoptotic (%) [5]: 28% | Population Fragmented Nuclei (%) [5]: 10% | Population Healthy Nuclei (%) [5]: 80% | Population Hoechst High Intensity Objects (%) [5]: 2% | Population Membrane Permeable-Phenotype (%) [5]: 0% | Population Mitochondria Different-Phenotype (%) [5]: 30% | Population Mitotic Cells (%) [5]: 71% | Population Normal (%) [5]: 97% | Population Pyknosed Nuclei (%) [5]: 9% | Population Tubulin-Different-Phenotype (%) [5]: 14% | Total Cell Count [5]: 635 | Population Apoptotic (%) [6]: 27% | Population Fragmented Nuclei (%) [6]: 8% | Population Healthy Nuclei (%) [6]: 83% | Population Hoechst High Intensity Objects (%) [6]: 3% | Population Mitochondria Different-Phenotype (%) [6]: 41% | Population Mitotic Cells (%) [6]: 72% | Population Normal (%) [6]: 96% | Population Pyknosed Nuclei (%) [6]: 7% | Population Tubulin-Different-Phenotype (%) [6]: 13% | Total Cell Count [6]: 390 | Population Apoptotic (%) [7]: 31% | Population Fragmented Nuclei (%) [7]: 8% | Population Healthy Nuclei (%) [7]: 77% | Population Hoechst High Intensity Objects (%) [7]: 4% | Population Membrane Permeable-Phenotype (%) [7]: 0% | Population Mitochondria Different-Phenotype (%) [7]: 32% | Population Mitotic Cells (%) [7]: 68% | Population Normal (%) [7]: 95% | Population Pyknosed Nuclei (%) [7]: 13% | Population Tubulin-Different-Phenotype (%) [7]: 23% | Total Cell Count [7]: 552 | Population Apoptotic (%) [8]: 35% | Population Fragmented Nuclei (%) [8]: 9% | Population Healthy Nuclei (%) [8]: 82% | Population Hoechst High Intensity Objects (%) [8]: 5% | Population Mitochondria Different-Phenotype (%) [8]: 49% | Population Mitotic Cells (%) [8]: 64% | Population Normal (%) [8]: 94% | Population Pyknosed Nuclei (%) [8]: 7% | Total Cell Count [8]: 524 | Population Apoptotic (%) [9]: 18% | Population Fragmented Nuclei (%) [9]: 13% | Population Healthy Nuclei (%) [9]: 80% | Population Hoechst High Intensity Objects (%) [9]: 1% | Population Membrane Permeable-Phenotype (%) [9]: 1% | Population Mitochondria Different-Phenotype (%) [9]: 14% | Population Mitotic Cells (%) [9]: 81% | Population Normal (%) [9]: 98% | Population Pyknosed Nuclei (%) [9]: 5% | Population Tubulin-Different-Phenotype (%) [9]: 10% | Total Cell Count [9]: 1141 | Population Apoptotic (%) [10]: 28% | Population Fragmented Nuclei (%) [10]: 17% | Population Healthy Nuclei (%) [10]: 76% | Population Hoechst High Intensity Objects (%) [10]: 0% | Population Mitochondria Different-Phenotype (%) [10]: 21% | Population Mitotic Cells (%) [10]: 71% | Population Normal (%) [10]: 99% | Total Cell Count [10]: 662 | Population Apoptotic (%) [11]: 26% | Population Fragmented Nuclei (%) [11]: 12% | Population Healthy Nuclei (%) [11]: 78% | Population Hoechst High Intensity Objects (%) [11]: 3% | Population Membrane Permeable-Phenotype (%) [11]: 0% | Population Mitochondria Different-Phenotype (%) [11]: 25% | Population Mitotic Cells (%) [11]: 73% | Population Normal (%) [11]: 96% | Population Pyknosed Nuclei (%) [11]: 8% | Population Tubulin-Different-Phenotype (%) [11]: 16% | Total Cell Count [11]: 818 | Population Apoptotic (%) [12]: 28% | Population Healthy Nuclei (%) [12]: 80% | Population Hoechst High Intensity Objects (%) [12]: 2% | Population Mitochondria Different-Phenotype (%) [12]: 30% | Population Mitotic Cells (%) [12]: 71% | Population Normal (%) [12]: 97% | Population Pyknosed Nuclei (%) [12]: 6% | Population Tubulin-Different-Phenotype (%) [12]: 15% | Total Cell Count [12]: 750

Cc1c(Cc2ccc3ccccc3n2)c2cc(F)ccc2n1CC(=O)O [TIMAPIPRANT]
Population Apoptotic (%) [1]: 42% | Population Fragmented Nuclei (%) [1]: 7% | Population Healthy Nuclei (%) [1]: 80% | Population Hoechst High Intensity Objects (%) [1]: 10% | Population Membrane Permeable-Phenotype (%) [1]: 0% | Population Mitochondria Different-Phenotype (%) [1]: 36% | Population Mitotic Cells (%) [1]: 57% | Population Normal (%) [1]: 89% | Population Pyknosed Nuclei (%) [1]: 11% | Population Tubulin-Different-Phenotype (%) [1]: 20% | Total Cell Count [1]: 394 | Population Fragmented Nuclei (%) [2]: 6% | Population Hoechst High Intensity Objects (%) [2]: 7% | Population Mitochondria Different-Phenotype (%) [2]: 55% | Population Normal (%) [2]: 92% | Population Pyknosed Nuclei (%) [2]: 12% | Population Tubulin-Different-Phenotype (%) [2]: 16% | Total Cell Count [2]: 280 | Population Apoptotic (%) [3]: 32% | Population Fragmented Nuclei (%) [3]: 7% | Population Healthy Nuclei (%) [3]: 78% | Population Hoechst High Intensity Objects (%) [3]: 6% | Population Membrane Permeable-Phenotype (%) [3]: 0% | Population Mitochondria Different-Phenotype (%) [3]: 55% | Population Mitotic Cells (%) [3]: 67% | Population Normal (%) [3]: 93% | Population Pyknosed Nuclei (%) [3]: 14% | Population Tubulin-Different-Phenotype (%) [3]: 38% | Total Cell Count [3]: 434 | Population Apoptotic (%) [4]: 33% | Population Fragmented Nuclei (%) [4]: 6% | Population Hoechst High Intensity Objects (%) [4]: 5% | Population Mitochondria Different-Phenotype (%) [4]: 63% | Population Mitotic Cells (%) [4]: 66% | Population Normal (%) [4]: 94% | Population Pyknosed Nuclei (%) [4]: 15% | Population Tubulin-Different-Phenotype (%) [4]: 28% | Total Cell Count [4]: 354 | Population Apoptotic (%) [5]: 31% | Population Fragmented Nuclei (%) [5]: 10% | Population Healthy Nuclei (%) [5]: 81% | Population Hoechst High Intensity Objects (%) [5]: 4% | Population Membrane Permeable-Phenotype (%) [5]: 1% | Population Mitochondria Different-Phenotype (%) [5]: 20% | Population Mitotic Cells (%) [5]: 68% | Population Normal (%) [5]: 95% | Population Pyknosed Nuclei (%) [5]: 8% | Population Tubulin-Different-Phenotype (%) [5]: 15% | Total Cell Count [5]: 516 | Population Apoptotic (%) [6]: 53% | Population Fragmented Nuclei (%) [6]: 7% | Population Healthy Nuclei (%) [6]: 83% | Population Hoechst High Intensity Objects (%) [6]: 5% | Population Membrane Permeable-Phenotype (%) [6]: 0% | Population Mitochondria Different-Phenotype (%) [6]: 38% | Population Mitotic Cells (%) [6]: 46% | Population Normal (%) [6]: 94% | Total Cell Count [6]: 381 | Population Apoptotic (%) [7]: 32% | Population Fragmented Nuclei (%) [7]: 7% | Population Healthy Nuclei (%) [7]: 78% | Population Hoechst High Intensity Objects (%) [7]: 4% | Population Membrane Permeable-Phenotype (%) [7]: 0% | Population Mitochondria Different-Phenotype (%) [7]: 31% | Population Mitotic Cells (%) [7]: 67% | Population Normal (%) [7]: 95% | Population Pyknosed Nuclei (%) [7]: 13% | Population Tubulin-Different-Phenotype (%) [7]: 28% | Total Cell Count [7]: 560 | Population Apoptotic (%) [8]: 37% | Population Fragmented Nuclei (%) [8]: 12% | Population Healthy Nuclei (%) [8]: 77% | Population Hoechst High Intensity Objects (%) [8]: 5% | Population Mitochondria Different-Phenotype (%) [8]: 44% | Population Mitotic Cells (%) [8]: 62% | Population Normal (%) [8]: 94% | Population Pyknosed Nuclei (%) [8]: 10% | Population Tubulin-Different-Phenotype (%) [8]: 20% | Total Cell Count [8]: 475 | Population Apoptotic (%) [9]: 26% | Population Fragmented Nuclei (%) [9]: 13% | Population Healthy Nuclei (%) [9]: 78% | Population Hoechst High Intensity Objects (%) [9]: 2% | Population Membrane Permeable-Phenotype (%) [9]: 1% | Population Mitochondria Different-Phenotype (%) [9]: 9% | Population Mitotic Cells (%) [9]: 73% | Population Normal (%) [9]: 97% | Population Pyknosed Nuclei (%) [9]: 8% | Population Tubulin-Different-Phenotype (%) [9]: 6% | Total Cell Count [9]: 799 | Population Apoptotic (%) [10]: 17% | Population Fragmented Nuclei (%) [10]: 15% | Population Healthy Nuclei (%) [10]: 76% | Population Hoechst High Intensity Objects (%) [10]: 3% | Population Membrane Permeable-Phenotype (%) [10]: 0% | Population Mitochondria Different-Phenotype (%) [10]: 25% | Population Mitotic Cells (%) [10]: 82% | Population Normal (%) [10]: 96% | Population Tubulin-Different-Phenotype (%) [10]: 12% | Total Cell Count [10]: 566 | Population Apoptotic (%) [11]: 33% | Population Fragmented Nuclei (%) [11]: 10% | Population Healthy Nuclei (%) [11]: 79% | Population Hoechst High Intensity Objects (%) [11]: 4% | Population Membrane Permeable-Phenotype (%) [11]: 1% | Population Mitochondria Different-Phenotype (%) [11]: 24% | Population Mitotic Cells (%) [11]: 66% | Population Normal (%) [11]: 95% | Population Pyknosed Nuclei (%) [11]: 9% | Population Tubulin-Different-Phenotype (%) [11]: 17% | Total Cell Count [11]: 752 | Population Apoptotic (%) [12]: 36% | Population Fragmented Nuclei (%) [12]: 14% | Population Healthy Nuclei (%) [12]: 78% | Population Membrane Permeable-Phenotype (%) [12]: 0% | Population Mitochondria Different-Phenotype (%) [12]: 33% | Population Mitotic Cells (%) [12]: 63% | Population Pyknosed Nuclei (%) [12]: 6% | Population Tubulin-Different-Phenotype (%) [12]: 16% | Total Cell Count [12]: 630
